Experimental data as given in paper PMC4788500 (Structure (London, England : 1993), 2015).
Residue numbers refer to the chain shown, from its start.

Tests used:
PLCδ1 PH domain = target: T1, PLCδ1 PH domain (Rattus norvegicus, UniProt P10688); experiment: Isothermal titration calorimetry, PLCδ1 PH domain; format: binding; conditions: read-out: dissociation constant (KD) by ITC; PBS, 25°C; three independent experiments
T1 sequence (P10688 11-140): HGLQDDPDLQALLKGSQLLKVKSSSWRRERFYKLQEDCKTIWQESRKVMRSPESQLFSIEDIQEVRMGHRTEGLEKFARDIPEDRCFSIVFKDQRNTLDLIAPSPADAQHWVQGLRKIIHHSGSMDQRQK

PdZA = experiment: Displacement of PdZA from PtdSer/PtdIns; format: binding; conditions: vesicles with 5 or 12.5 µM PtdIns(4,5)P2, 15% PtdSer
[1] = target: T2, ASAP1 PH domain, lysine 355 mutant (Mus musculus, UniProt Q9QWY8, K355N); experiment: diC4-PtdIns; format: binding; conditions: atypical-site mutant
T2 sequence (Q9QWY8 325-451 K355N): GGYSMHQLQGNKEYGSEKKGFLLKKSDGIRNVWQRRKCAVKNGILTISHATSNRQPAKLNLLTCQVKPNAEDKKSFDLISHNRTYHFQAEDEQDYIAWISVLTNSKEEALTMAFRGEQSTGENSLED
Summary of the method: (§1)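 ASAP1 PH domain, wild-type or site-directed mutant, is used at 1 µM and mixed with varying diC4-PtdIns(4,5)P2 in 20 mM HEPES pH 7.4, 100 mM NaCl. Tryptophan fluorescence spectra are recorded with excitation at 280 nm and emission at 310–450 nm. Signal is normalized to fluorescence without diC4-PtdIns(4,5)P2 and plotted against lipid concentration.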

[2] = target: T3, ASAP1 PH domain, arginine 360 mutant (Mus musculus, UniProt Q9QWY8, R360Q); experiment: diC4-PtdIns; format: binding; conditions: canonical-site mutant
T3 sequence (Q9QWY8 325-451 R360Q): T2 sequence (Q9QWY8 325-451 K355N) with N31K, R36Q
Summary of the method: as §1

ASAP1 [3] = target: T4, ASAP1 (Mus musculus, UniProt Q9QWY8); conditions: cited from earlier work
T4 sequence (Q9QWY8 325-724): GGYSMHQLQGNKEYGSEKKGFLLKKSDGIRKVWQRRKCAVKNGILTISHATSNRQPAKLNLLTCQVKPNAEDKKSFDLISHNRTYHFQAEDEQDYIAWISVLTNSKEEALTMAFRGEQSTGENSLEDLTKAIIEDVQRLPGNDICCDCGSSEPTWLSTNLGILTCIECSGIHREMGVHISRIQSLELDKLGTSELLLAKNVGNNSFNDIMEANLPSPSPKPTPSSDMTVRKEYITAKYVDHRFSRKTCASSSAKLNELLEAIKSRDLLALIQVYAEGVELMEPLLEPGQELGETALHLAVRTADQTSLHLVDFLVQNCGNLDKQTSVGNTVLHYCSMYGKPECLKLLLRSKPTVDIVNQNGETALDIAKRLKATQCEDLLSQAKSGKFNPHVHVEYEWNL

ASAP1 [4] = target: T4, ASAP1; experiment: Anionic phospholipid dependence of ASAP1; format: biochemical; conditions: LUVs; from C50 values
Summary of the method: (§2)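 Construct is PZA, the PH–Arf GAP–ankyrin repeat fragment of ASAP1, prepared as previously described. It is titrated into reactions with myrArf1·GTP as substrate and LUVs of the indicated lipid composition (e.g. 15% PtdSer, 10% PtdIns(4,5)P2, or both). Reactions run 3 min. Percent of Arf-bound GTP hydrolyzed is plotted against PZA concentration. C50 is the PZA concentration giving 50% hydrolysis, estimated from three experiments.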

myrArf1·GTP = format: biochemical; conditions: absence of anionic phospholipid
Summary of the method: as §2

For `O=P(O)(O)O[C@@H]1[C@H](O)[C@H](O)[C@@H](OP(=O)(O)O)[C@H](OP(=O)(O)O)[C@H]1O` [Ins(1,4,5)P3, inositol 1,4,5-trisphosphate], the Kd (PLCδ1 PH domain) was 180 ± 30 nM and the “Ins(1,4,5)P3 concentration displacing half of the protein from LUVs” value (PdZA) was “less than half the PtdIns(4,5)P2 concentration”.

In the case of `CCCC(=O)OC[C@H](COP(=O)(O)O[C@@H]1[C@H](O)[C@H](O)[C@@H](OP(=O)(O)O)[C@H](OP(=O)(O)O)[C@H]1O)OC(=O)CCC` [diC4-PtdIns(4,5)P2, dibutyryl PtdIns(4,5)P2], the “binding compared with wild-type protein (tryptophan fluorescence)” value [1] is given as “no effect on binding”, the “binding compared with wild-type protein (tryptophan fluorescence)” value [2] is given as “reduced binding” and the “increase of ASAP1 activity at saturating concentrations” value (ASAP1 [3]; soluble lipid, no bilayer, ref Che et al., 2005) is given as 2- to 4 fold.

For “Phosphatidylinositol 4,5-bisphosphate [PtdIns(4,5)P2]”, the “increase of GAP activity compared with PtdSer alone” value (ASAP1 [4]) is listed as ~1,500 fold, the “increase of GAP activity compared with no anionic lipid” value (ASAP1 [4]) is listed as “approximately 20,000 fold” and the “increase of ASAP1 enzymatic activity on binding to the PH domain” value (ASAP1 [3]; ref Kam et al., 2000) is listed as “approximately 10,000 fold”.

In the case of phosphatidylserine [PtdSer], the “increase of GAP activity compared with no anionic lipid” value (ASAP1 [4]) is reported as 15 fold.

B1: Wild-type: His10-[325–724]ASAP1: fragment of ASAP1 comprising the PH, Arf GAP, and Ankyrin repeat domains (protein, UniProt Q9ULH1 325-724, looked up, fragment)
chain: SEKKGYLLKKSDGIRKVWQRRKCSVKNGILTISHATSNRQPAKLNLLTCQVKPNAEDKKSFDLISHNRTYHFQAEDEQDYVAWISVLTNSKEEALTMAFRGEQSAGENSLEDLTKAIIEDVQRLPGNDICCDCGSSEPTWLSTNLGILTCIECSGIHREMGVHISRIQSLELDKLGTSELLLAKNVGNNSFNDIMEANLPSPSPKPTPSSDMTVRKEYITAKYVDHRFSRKTCSTSSAKLNELLEAIKSRDLLALIQVYAEGVELMEPLLEPGQELGETALHLAVRTADQTSLHLVDFLVQNCGNLDKQTALGNTVLHYCSMYSKPECLKLLLRSKPTVDIVNQAGETALDIAKRLKATQCEDLLSQAKSGKFNPHVHVEYEWNLRQEEIDESDDDLDDK
modifications: His10 tag
With B1 the “amount of ASAP1 necessary to hydrolyze 50% of the GTP bound to Arf (C50)” value (myrArf1·GTP) was 1 µM.
